{"source": "ChEMBL document CHEMBL3627626", "about": "“6-Substituted Pyrrolo[2,3-d]pyrimidine Thienoyl Regioisomers as Targeted Antifolates for Folate Receptor α and the Proton-Coupled Folate Transporter in Human Tumors” (J Med Chem, 2015)", "key": {"SK-OV-3 [1]": {"tested_on": "SK-OV-3", "assay": "Antitumor activity against human SKOV3 cells expressing RFC/PCFT/FRalpha xenografted in folate-replete diet fed NCR SCID mouse assessed as tumor growth inhibition at 16 mg/kg, iv administered every 4 days on day 3, 7, 11 measured on day 21 relative to control", "format": "functional", "in_short": "(§1)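 Ten-week-old female NCR SCID mice, fed a folate-deficient or standard folate-replete diet, were implanted subcutaneously and bilaterally with SKOV3 tumour fragments. Randomised at 5 mice/group. Dosed intravenously, 0.2 mL per injection, in 5% ethanol/1% Tween-80/0.5% NaHCO3 in water at pH 6.5, on days 3, 7 and 11. Tumours measured twice weekly and mice weighed daily. T/C taken on day 21; growth delay and log cell kill also reported.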"}, "Mus musculus": {"tested_on": "Mus musculus", "assay": "Toxicity in folate-replete diet fed NCR SCID mouse xenografted with human SKOV3 cells expressing RFC/PCFT/FRalpha assessed as body weight loss at 16 mg/kg, iv administered every 4 days on day 3, 7, 11", "format": "organism-based, SK-OV-3", "conditions": "in vivo, 96 h"}, "RT16": {"tested_on": "RT16", "assay": "Selectivity ratio of IC50 for human RFC expressed in Chinese hamster PC43-10 cells assessed as cell growth inhibition to IC50 for human FRalpha expressed in Chinese hamster RT16 cells assessed as cell growth inhibition", "format": "cell-based"}, "R2": {"tested_on": "R2", "assay": "Cytotoxicity against PCFT-null Chinese hamster R2 cells assessed as cell growth inhibition after 96 hrs by CellTiter-Blue assay", "format": "cell-based, Cricetulus griseus", "conditions": "R2, 96 h"}, "SK-OV-3 [2]": {"tested_on": "SK-OV-3", "assay": "Antiproliferative activity against human SKOV3 cells after 96 hrs by CellTiter-Blue assay in presence of 200 nM folic acid", "format": "functional, cell-based", "conditions": "SK-OV-3, 96 h", "in_short": "(§2)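 IGROV1 and SKOV3 cells plated at ~2500–5000 cells/well in folate-free RPMI 1640 with 10% dialyzed FBS, antibiotics and 2 nM LCV, over a range of drug concentrations, ±200 nM folic acid in parallel. Incubated up to 96 h. Viability read by Cell Titer Blue fluorescence (ex 560/em 590 nm).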"}, "KB [3]": {"tested_on": "KB", "assay": "Antiproliferative activity against human KB cells expressing FRalpha/PCFT/RFC assessed as cell growth inhibition after 96 hrs by CellTiter-Blue assay in presence of 200 nM folic acid", "format": "functional, cell-based"}, "[4]": {"biological_target": "Folate receptor beta (Homo sapiens) (UniProt P14207)", "sequence (P14207 17-230 limits assumed)": "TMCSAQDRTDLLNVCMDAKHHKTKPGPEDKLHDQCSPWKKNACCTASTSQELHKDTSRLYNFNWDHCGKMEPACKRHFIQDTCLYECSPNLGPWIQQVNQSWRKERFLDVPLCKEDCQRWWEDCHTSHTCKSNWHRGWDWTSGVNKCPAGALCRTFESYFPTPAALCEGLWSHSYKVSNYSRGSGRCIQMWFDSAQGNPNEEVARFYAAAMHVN", "assay": "Binding affinity to human FRbeta expressed in Chinese hamster D4 cells assessed as intracellular drug level at 50 nM at 37 degC after 1 hr", "format": "cell-based", "in_short": "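D4 CHO cells (human FRβ) were acid-washed at pH 3.5, then given 50 nM [3H]drug in HBSS pH 7.4 at 37 °C for 60 min. A second acid wash removed surface-bound label to give the intracellular fraction. Cells were solubilised in NaOH, and values expressed as pmol/mg protein. Mean ±SEM of three experiments.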"}, "KB [5]": {"tested_on": "KB", "assay": "Antiproliferative activity against human KB cells expressing FRalpha/PCFT/RFC assessed as cell growth inhibition after 96 hrs by CellTiter-Blue assay", "format": "functional, cell-based"}, "SK-OV-3 [6]": {"tested_on": "SK-OV-3", "assay": "Antitumor activity against human SKOV3 cells expressing RFC/PCFT/FRalpha xenografted in folate-deficient diet fed NCR SCID mouse assessed as tumor growth inhibition at 16 mg/kg, iv administered every 4 days on day 3, 7, 11 measured on day 21 relative to control", "format": "functional", "in_short": "as §1"}, "SK-OV-3 [7]": {"tested_on": "SK-OV-3", "assay": "Antitumor activity against human SKOV3 cells expressing RFC/PCFT/FRalpha xenografted in folate-deficient diet fed NCR SCID mouse assessed as delay in tumor growth at 16 mg/kg, iv administered every 4 days on day 3, 7, 11 measured twice per week", "format": "functional, organism-based", "in_short": "as §1"}, "[8]": {"biological_target": "T1, Proton-coupled folate transporter (Homo sapiens) (UniProt Q96NT5)", "T1 sequence (whole entry)": "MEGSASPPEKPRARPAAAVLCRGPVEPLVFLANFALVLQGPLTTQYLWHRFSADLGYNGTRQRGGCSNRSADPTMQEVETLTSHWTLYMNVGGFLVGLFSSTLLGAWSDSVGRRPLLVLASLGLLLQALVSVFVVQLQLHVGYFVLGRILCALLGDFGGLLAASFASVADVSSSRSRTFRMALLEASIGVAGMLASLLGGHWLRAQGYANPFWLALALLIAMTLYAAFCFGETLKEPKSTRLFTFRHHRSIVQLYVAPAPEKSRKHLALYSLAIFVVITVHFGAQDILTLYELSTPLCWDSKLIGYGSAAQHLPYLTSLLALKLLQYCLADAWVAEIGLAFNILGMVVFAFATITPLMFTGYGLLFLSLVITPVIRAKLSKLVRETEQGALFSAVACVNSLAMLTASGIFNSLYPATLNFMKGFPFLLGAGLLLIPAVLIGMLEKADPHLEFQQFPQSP", "assay": "Binding affinity to human PCFT expressed in Chinese hamster R2/PCFT4 cells assessed as intracellular drug level at 0.5 uM at 37 degC at pH 5.5 measured over 5 mins", "format": "cell-based"}, "[9]": {"biological_target": "T1, Proton-coupled folate transporter (Homo sapiens)", "assay": "Binding affinity to human PCFT expressed in Chinese hamster R2/PCFT4 cells assessed as intracellular drug transport rate at 37 degC at pH 6.8 measured over 2 mins by Lineweaver-Burk plot analysis", "format": "cell-based", "in_short": "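R2/PCFT4 CHO cells were grown as monolayers, transferred to spinner flasks, and used as suspensions (5–10 × 10⁷ cells). Uptake was quenched with ice-cold DPBS and cells were NaOH-solubilized. Results are pmol/mg protein; Kt and Vmax come from Lineweaver–Burke plots.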"}, "SK-OV-3 [10]": {"tested_on": "SK-OV-3", "assay": "Antiproliferative activity against human SKOV3 cells after 96 hrs by CellTiter-Blue assay", "format": "functional, cell-based", "conditions": "SK-OV-3, 96 h", "in_short": "as §2"}}, "note": "Calls of active or inactive are those of the source. The rule behind the calls is not given here."}
{"smiles": "Nc1nc2[nH]c(CCCc3cc(C(=O)N[C@@H](CCC(=O)O)C(=O)O)cs3)cc2c(=O)[nH]1", "values": [{"measurement": "T/C", "setting": "SK-OV-3 [1]", "result": 69, "unit": "%"}, {"measurement": "Activity", "setting": "Mus musculus", "result": "Non-toxic"}, {"measurement": "Ratio IC50", "setting": "RT16", "result": 610}, {"measurement": "IC50", "setting": "R2", "result": 290, "unit": "nM"}, {"measurement": "IC50", "setting": "SK-OV-3 [2]", "result": 76, "unit": "nM"}, {"measurement": "IC50", "setting": "KB [3]", "result": 105, "unit": "nM"}, {"measurement": "Activity", "setting": "[4]", "result": 3.35, "unit": "pmol/mg"}, {"measurement": "IC50", "setting": "KB [5]", "result": 0.09, "unit": "nM"}, {"measurement": "T/C", "setting": "SK-OV-3 [6]", "result": 15, "unit": "%"}, {"measurement": "Activity", "setting": "SK-OV-3 [7]", "result": "Active"}, {"measurement": "Activity", "setting": "[8]", "result": "Active"}, {"measurement": "K", "setting": "[9]", "result": 0.17, "unit": "µM"}, {"measurement": "IC50", "setting": "SK-OV-3 [10]", "result": 15.5, "unit": "nM"}]}
